Legend:
[1] = system: Klebsiella pneumoniae; test: Synergistic antibacterial activity against Klebsiella pneumoniae 977/1916 producing KPC-3 assessed as cefepime MIC at 8 ug/ml by broth microdilution method; type: functional; settings: dose 8 µg/ml
[2] = system: Klebsiella pneumoniae; test: Synergistic antibacterial activity against Klebsiella pneumoniae 729/1679 producing KPC-3 assessed as meropenem MIC at 4 ug/ml by broth microdilution method; type: functional; settings: dose 4 µg/ml
Outline: (§1)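 Broth microdilution per CLSI guidelines, using custom frozen panels. […] Each partner drug was also tested alone. MICs were run in triplicate and the modal value is reported.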

[3] = system: Acinetobacter baumannii; test: Synergistic antibacterial activity against ADC deleted Acinetobacter baumannii transfected with pWH1266 producing OXA-24/40 assessed as meropenem MIC at 4 ug/ml by broth microdilution method; type: functional; settings: dose 4 µg/ml
[4] = system: Klebsiella pneumoniae; test: Synergistic antibacterial activity against Klebsiella pneumoniae 761/1723 producing KPC-3 assessed as cefepime MIC at 8 ug/ml by broth microdilution method; type: functional; settings: dose 8 µg/ml; outline: as §1
[5] = system: Acinetobacter baumannii; test: Synergistic antibacterial activity against Acinetobacter baumannii PR420 producing OXA-23/24/40 assessed as meropenem MIC at 4 ug/ml by broth microdilution method; type: functional; settings: dose 4 µg/ml
[6] = system: Acinetobacter baumannii; test: Synergistic antibacterial activity against Acinetobacter baumannii PR359 producing OXA-23 assessed as meropenem MIC at 8 ug/ml by broth microdilution method; type: functional; settings: dose 8 µg/ml
Outline: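 Broth microdilution per CLSI guidelines in frozen panels. Test compound held at fixed 8 mg/L while the partner β-lactam concentration was increased. Run in triplicate; modal MIC reported.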

[7] = system: Klebsiella pneumoniae; test: Synergistic antibacterial activity against Klebsiella pneumoniae 1354/2241 producing KPC-3 assessed as cefepime MIC at 4 ug/ml by broth microdilution method; type: functional; settings: dose 4 µg/ml; outline: as §1
[8] = system: Klebsiella pneumoniae; test: Synergistic antibacterial activity against Klebsiella pneumoniae 901/1860 producing KPC-3 assessed as cefepime MIC at 4 ug/ml by broth microdilution method; type: functional; settings: dose 4 µg/ml
[9] = system: Klebsiella pneumoniae; test: Synergistic antibacterial activity against Klebsiella pneumoniae NY BS producing OXA-232 assessed as cefepime MIC at 8 ug/ml by broth microdilution method; type: functional; settings: dose 8 µg/ml
[10] = system: Acinetobacter baumannii; test: Synergistic antibacterial activity against Acinetobacter baumannii PR476 producing OXA-24/40 assessed as meropenem MIC at 8 ug/ml by broth microdilution method; type: functional; settings: dose 8 µg/ml
[11] = system: Klebsiella pneumoniae; test: Synergistic antibacterial activity against Klebsiella pneumoniae 776/1742 producing KPC-2 assessed as meropenem MIC at 8 ug/ml by broth microdilution method; type: functional; settings: dose 8 µg/ml
[12] = system: Acinetobacter baumannii; test: Synergistic antibacterial activity against Acinetobacter baumannii PR363 producing OXA-23 assessed as cefepime MIC at 4 ug/ml by broth microdilution method; type: functional; settings: dose 4 µg/ml
[13] = system: Escherichia coli; test: Synergistic antibacterial activity against Escherichia coli DH10B transfected with pBC SK (-) OXA-48 assessed as meropenem MIC at 4 ug/ml by broth microdilution method; type: functional; settings: dose 4 µg/ml; outline: as §1
[14] = system: Escherichia coli; test: Synergistic antibacterial activity against Escherichia coli DH10B transfected with pBC SK (-) PDC-3 assessed as meropenem MIC at 4 ug/ml by broth microdilution method; type: functional; settings: dose 4 µg/ml; outline: as §1
[15] = system: Pseudomonas aeruginosa; test: Synergistic antibacterial activity against Pseudomonas aeruginosa 715 assessed as meropenem MIC at 8 ug/ml by broth microdilution method; type: functional; settings: dose 8 µg/ml
[16] = system: Klebsiella pneumoniae; test: Synergistic antibacterial activity against Klebsiella pneumoniae 901/1860 producing KPC-3 assessed as meropenem MIC at 8 ug/ml by broth microdilution method; type: functional; settings: dose 8 µg/ml
[17] = system: Pseudomonas aeruginosa; test: Synergistic antibacterial activity against Pseudomonas aeruginosa 839 assessed as cefepime MIC at 8 ug/ml by broth microdilution method; type: functional; settings: dose 8 µg/ml
[18] = system: Escherichia coli; test: Synergistic antibacterial activity against Escherichia coli DH10B transfected with pBC SK (-) KPC-3 assessed as cefepime MIC at 8 ug/ml by broth microdilution method; type: functional; settings: dose 8 µg/ml
[19] = system: Klebsiella pneumoniae; test: Synergistic antibacterial activity against Klebsiella pneumoniae 440/1360 producing KPC-2 assessed as cefepime MIC at 4 ug/ml by broth microdilution method; type: functional; settings: dose 4 µg/ml; outline: as §1
[20] = system: Klebsiella pneumoniae; test: Synergistic antibacterial activity against Klebsiella pneumoniae 660/1568 producing KPC-3 assessed as meropenem MIC at 4 ug/ml by broth microdilution method; type: functional; settings: dose 4 µg/ml; outline: as §1
[21] = system: Klebsiella pneumoniae; test: Synergistic antibacterial activity against Klebsiella pneumoniae 977/1916 producing KPC-3 assessed as meropenem MIC at 8 ug/ml by broth microdilution method; type: functional; settings: dose 8 µg/ml
[22] = system: Acinetobacter baumannii; test: Synergistic antibacterial activity against Acinetobacter baumannii PR363 producing OXA-23 assessed as meropenem MIC at 8 ug/ml by broth microdilution method; type: functional; settings: dose 8 µg/ml
[23] = system: Escherichia coli; test: Synergistic antibacterial activity against Escherichia coli DH10B transfected with pBC SK (-) KPC-3 assessed as meropenem MIC at 4 ug/ml by broth microdilution method; type: functional; settings: dose 4 µg/ml
[24] = system: Klebsiella pneumoniae; test: Synergistic antibacterial activity against Klebsiella pneumoniae 761/1723 producing KPC-3 assessed as cefepime MIC at 4 ug/ml by broth microdilution method; type: functional; settings: dose 4 µg/ml; outline: as §1
[25] = system: Klebsiella pneumoniae; test: Synergistic antibacterial activity against Klebsiella pneumoniae 935/1884 producing KPC-3 assessed as meropenem MIC at 8 ug/ml by broth microdilution method; type: functional; settings: dose 8 µg/ml
[26] = system: Escherichia coli; test: Synergistic antibacterial activity against Escherichia coli DH10B transfected with pBC SK (-) KPC-2 assessed as cefepime MIC at 8 ug/ml by broth microdilution method; type: functional; settings: dose 8 µg/ml
[27] = system: Pseudomonas aeruginosa; test: Synergistic antibacterial activity against Pseudomonas aeruginosa 776 assessed as meropenem MIC at 4 ug/ml by broth microdilution method; type: functional; settings: dose 4 µg/ml
[28] = system: Klebsiella pneumoniae; test: Synergistic antibacterial activity against Klebsiella pneumoniae CAV 1543 producing OXA-48 assessed as cefepime MIC at 8 ug/ml by broth microdilution method; type: functional; settings: dose 8 µg/ml
[29] = system: Pseudomonas aeruginosa; test: Synergistic antibacterial activity against Pseudomonas aeruginosa 795 assessed as cefepime MIC at 8 ug/ml by broth microdilution method; type: functional; settings: dose 8 µg/ml
[30] = system: Klebsiella pneumoniae; test: Synergistic antibacterial activity against Klebsiella pneumoniae 1315/2198 producing KPC-3 assessed as cefepime MIC at 8 ug/ml by broth microdilution method; type: functional; settings: dose 8 µg/ml; outline: as §1
[31] = system: Klebsiella pneumoniae; test: Synergistic antibacterial activity against Klebsiella pneumoniae 11978 producing OXA-48 assessed as cefepime MIC at 8 ug/ml by broth microdilution method; type: functional; settings: dose 8 µg/ml; outline: as §1
[32] = system: Bacteria; test: Inhibition of bacteria PDC-3 assessed as half life using nitrocefin as substrate
[33] = system: Acinetobacter baumannii; test: Synergistic antibacterial activity against Acinetobacter baumannii PR408 producing OXA-24/40 assessed as cefepime MIC at 8 ug/ml by broth microdilution method; type: functional; settings: dose 8 µg/ml

SMILES: O=C(NNC(=O)[C@@H]1CC[C@@H]2CN1C(=O)N2OS(=O)(=O)O)[C@@H]1CCCNC1 [ZIDEBACTAM]
- MIC [1]: ≤ 0.12 µg/mL
- MIC [2]: ≤ 0.12 µg/mL
- MIC [3]: > 16 µg/mL
- MIC [4]: ≤ 0.12 µg/mL
- MIC [5]: > 16 µg/mL
- MIC [6]: > 16 µg/mL
- MIC [7]: ≤ 0.12 µg/mL
- MIC [8]: ≤ 0.12 µg/mL
- MIC [9]: ≤ 0.12 µg/mL
- MIC [10]: 0.25 µg/mL
- MIC [11]: ≤ 0.12 µg/mL
- MIC [12]: 8 µg/mL
- MIC [13]: ≤ 0.12 µg/mL
- MIC [14]: ≤ 0.12 µg/mL
- MIC [15]: 8 µg/mL
- MIC [16]: ≤ 0.12 µg/mL
- MIC [17]: 0.5 µg/mL
- MIC [18]: ≤ 0.12 µg/mL
- MIC [19]: ≤ 0.12 µg/mL
- MIC [20]: ≤ 0.12 µg/mL
- MIC [21]: ≤ 0.12 µg/mL
- MIC [22]: > 16 µg/mL
- MIC [23]: ≤ 0.12 µg/mL
- MIC [24]: ≤ 0.12 µg/mL
- MIC [25]: ≤ 0.12 µg/mL
- MIC [26]: ≤ 0.12 µg/mL
- MIC [27]: 16 µg/mL
- MIC [28]: ≤ 0.12 µg/mL
- MIC [29]: 16 µg/mL
- MIC [30]: ≤ 0.12 µg/mL
- MIC [31]: ≤ 0.12 µg/mL
- T1/2 [32]: 3.3 min
- MIC [33]: 16 µg/mL

SMILES: O=C(NNC(=O)[C@@H]1CC[C@@H]2CN1C(=O)N2OS(=O)(=O)O)[C@@H]1CCNC1
- MIC [1]: ≤ 0.12 µg/mL
- MIC [2]: 0.25 µg/mL
- MIC [3]: > 16 µg/mL
- MIC [4]: ≤ 0.12 µg/mL
- MIC [5]: > 16 µg/mL
- MIC [6]: > 16 µg/mL
- MIC [7]: ≤ 0.12 µg/mL
- MIC [8]: ≤ 0.12 µg/mL
- MIC [9]: ≤ 0.12 µg/mL
- MIC [10]: 0.25 µg/mL
- MIC [11]: ≤ 0.12 µg/mL
- MIC [12]: 8 µg/mL
- MIC [13]: ≤ 0.12 µg/mL
- MIC [14]: ≤ 0.12 µg/mL
- MIC [15]: 0.5 µg/mL
- MIC [16]: ≤ 0.12 µg/mL
- MIC [17]: ≤ 0.12 µg/mL
- MIC [18]: ≤ 0.12 µg/mL
- MIC [19]: ≤ 0.12 µg/mL
- MIC [20]: ≤ 0.12 µg/mL
- MIC [21]: ≤ 0.12 µg/mL
- MIC [22]: > 16 µg/mL
- MIC [23]: ≤ 0.12 µg/mL
- MIC [24]: ≤ 0.12 µg/mL
- MIC [25]: ≤ 0.12 µg/mL
- MIC [26]: ≤ 0.12 µg/mL
- MIC [27]: 16 µg/mL
- MIC [28]: ≤ 0.12 µg/mL
- MIC [29]: ≤ 0.12 µg/mL
- MIC [30]: ≤ 0.12 µg/mL
- MIC [31]: ≤ 0.12 µg/mL
- T1/2 [32]: 2.9 min
- MIC [33]: 16 µg/mL
